Results as given in ChEMBL document CHEMBL1124220 (J Med Chem, 1988).
Starred links: 1 amine or outer side, 2 acyl side, 3 side chain; linkers in the order of their positions; H or OH if unused. Non-standard residues stand in square brackets, D forms with d. Residues, ends and D or L forms follow the SMILES beside them. Ala(imidazol-2-yl) = N[C@@H](Cc1ncc[nH]1)C(=O)O; X2 = O=C([C@H](CCc1ncc[nH]1)N[*:1])[*:2]; Phe(4-NH2) = Nc1ccc(C[C@H](N)C(=O)O)cc1; 3Thi = N[C@@H](Cc1ccsc1)C(=O)O; Aib = CC(C)(N)C(=O)O; Sar = CNCC(=O)O

Experiments:
Format in all cases: functional
Rattus norvegicus [1] = assay: In vivo agonist angiotensin II like activity was measured in rat blood pressure increase by a 1 ug iv injection
Method in brief: (§1)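 Rat blood pressure in vivo. Residual AII-like activity read as the pressor rise (mmHg) after a 1-μg intravenous bolus of compound. Mean of at least five tests with standard error.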

Rattus norvegicus [2] = assay: Antagonist activity ID50 was measured in vivo in the rat blood pressure assay
Method in brief: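 Rat blood pressure in vivo, 250-g rats, compound given by infusion. AII dose-response curves measured before and during the infusion. ID50 expressed as ng/rat per min. Mean of at least five tests with standard error.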

Oryctolagus cuniculus = species on record: Oryctolagus cuniculus; assay: In vitro agonist angiotensin II like activity was measured in the rabbit aorta strip assay
Method in brief: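 Isolated rabbit aortic strips in vitro. Agonist (AII-like) activity expressed as percent of the activity of AII.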

Rattus norvegicus [3] = assay: In vivo angiotensin II like activity was measured in rat blood pressure assay expressed as percent activity relative to A II
Rattus norvegicus [4] = assay: In vivo agonist angiotensin II like activity was measured in rat blood pressure assay; design: concentration or dose not given beside the values; method in brief: as §1

Compound	BP increase (Rattus norvegicus [1]) [mmHg]	ID50 (Rattus norvegicus [2]) [ng min-1 rat-1]	Activity (Oryctolagus cuniculus) [%]	Activity (Rattus norvegicus [4]) [%]	also measured
CC[C@H](C)[C@H](NC(=O)[C@@H]1CCCN1C(=O)[C@H](Cc1c[nH]c2ccccc12)NC(=O)[C@@H](NC(=O)[C@H](Cc1ccc(O)cc1)NC(=O)[C@@H](NC(=O)[C@H](CCCN=C(N)N)NC(=O)CNC)C(C)C)[C@@H](C)CC)C(=O)O (H-[Sar]RVYIWPI-OH)	7.5	100	0	–	–
CC[C@H](C)[C@H](NC(=O)[C@H](Cc1ccc(O)cc1)NC(=O)[C@@H](NC(=O)C(C)(C)N)C(C)C)C(=O)N[C@@H](Cc1c[nH]cn1)C(=O)N1CCC[C@H]1C(=O)N[C@@H](Cc1ccccc1)C(=O)O (H-[Aib]VYIHPF-OH)	60	–	0	–	–
CC[C@H](C)[C@H](NC(=O)[C@@H]1CCCN1C(=O)[C@H](Cc1c[nH]cn1)NC(=O)[C@@H](NC(=O)[C@H](Cc1ccc(O)cc1)NC(=O)[C@@H](NC(=O)[C@@H](C)N)C(C)C)[C@@H](C)CC)C(=O)O	5	100	0	–	–
CC[C@H](C)[C@H](NC(=O)[C@@H]1CCCN1C(=O)[C@H](Cc1cncn1C)NC(=O)[C@@H](NC(=O)[C@H](Cc1ccc(O)cc1)NC(=O)[C@@H](NC(=O)[C@H](CCCN=C(N)N)NC(=O)CNC)C(C)C)[C@@H](C)CC)C(=O)O	2.5	100	0	–	–
CC[C@H](C)[C@H](NC(=O)[C@@H]1CCCN1C(=O)[C@H](Cc1ccccc1)NC(=O)[C@@H](NC(=O)[C@H](Cc1ccc(O)cc1)NC(=O)[C@@H](NC(=O)[C@H](CCCN=C(N)N)NC(=O)CNC)C(C)C)[C@@H](C)CC)C(=O)O (H-[Sar]RVYIFPI-OH)	10	100	0	–	–
CC[C@H](C)[C@H](NC(=O)[C@@H]1CCCN1C(=O)[C@H](Cc1c[nH]cn1)NC(=O)[C@@H](NC(=O)[C@H](Cc1ccc(O)cc1)NC(=O)[C@@H](NC(=O)[C@@H](CCCN=C(N)N)NC(=O)CNC)C(C)C)[C@@H](C)CC)C(=O)O	10	100	0	–	–
CC[C@@H](N)C(=O)N[C@H](C(=O)N[C@@H](Cc1ccc(O)cc1)C(=O)N[C@H](C(=O)N[C@@H](Cc1c[nH]cn1)C(=O)N1CCC[C@H]1C(=O)N[C@@H](Cc1ccccc1)C(=O)O)[C@@H](C)CC)C(C)C	–	–	–	–	Activity (Rattus norvegicus [3]): 22%
CC[C@H](C)[C@H](NC(=O)[C@@H]1CCCN1C(=O)[C@H](Cc1c[nH]cn1)NC(=O)[C@@H](NC(=O)[C@H](Cc1ccc(O)cc1)NC(=O)[C@@H](NC(=O)[C@H](CCCCN=C(N)N)NC(=O)CNC)C(C)C)[C@@H](C)CC)C(=O)O	7.5	50	0	–	–
CC[C@H](C)[C@H](NC(=O)[C@@H]1CCCN1C(=O)[C@H](Cc1c[nH]cn1)NC(=O)[C@@H](NC(=O)[C@H](Cc1ccc(O)cc1)NC(=O)[C@@H](NC(=O)CN(C)C(=O)CNC)C(C)C)[C@@H](C)CC)C(=O)O (H-[Sar][Sar]VYIHPI-OH)	8.5	150	0	–	–
CC[C@H](C)[C@H](NC(=O)[C@@H]1CCCN1C(=O)[C@H](Cc1c[nH]cn1)NC(=O)[C@@H](NC(=O)[C@H](Cc1ccc(O)cc1)NC(=O)[C@@H](NC(=O)[C@@H](CCCCN)NC(=O)CNC)C(C)C)[C@@H](C)CC)C(=O)O	12.5	50	0	–	–
CC[C@H](C)[C@H](NC(=O)[C@H](Cc1ccc(O)cc1)NC(=O)[C@@H](NC(=O)[C@@H](C)NC)C(C)C)C(=O)N[C@@H](Cc1c[nH]cn1)C(=O)N1CCC[C@H]1C(=O)N[C@@H](Cc1ccccc1)C(=O)O	85	–	1.4	–	–
CC[C@H](C)[C@H](NC(=O)[C@H](Cc1ccc(O)cc1)NC(=O)[C@@H](NC(=O)[C@H](CCCN=C(N)N)NC(=O)[C@@H](N)CC(=O)O)C(C)C)C(=O)N[C@@H](Cc1ccc(N)cc1)C(=O)N1CCC[C@H]1C(=O)N[C@@H](Cc1ccccc1)C(=O)O (H-DRVYI[Phe(4-NH2)]PF-OH)	–	–	–	0.05	–
CC[C@H](C)[C@H](NC(=O)[C@H](Cc1ccc(O)cc1)NC(=O)[C@@H](NC(=O)[C@@H](N)CCCN=C(N)N)C(C)C)C(=O)N[C@@H](Cc1c[nH]cn1)C(=O)N1CCC[C@H]1C(=O)N[C@@H](Cc1ccccc1)C(=O)O (stereo in doubt; 6)	–	–	43.3	33.3	–
CC[C@H](C)[C@H](NC(=O)[C@H](Cc1ccc(O)cc1)NC(=O)[C@@H](NC(=O)[C@H](CCCN=C(N)N)NC(=O)[C@@H](N)CC(=O)O)C(C)C)C(=O)N[C@@H](CCc1ncc[nH]1)C(=O)N1CCC[C@H]1C(=O)N[C@@H](Cc1ccccc1)C(=O)O (H-DRVYI[X2]PF-OH)	–	–	–	0.05	–
CC[C@H](C)[C@H](NC(=O)[C@@H]1CCCN1C(=O)[C@H](Cc1c[nH]cn1)NC(=O)[C@@H](NC(=O)[C@H](Cc1ccc(O)cc1)NC(=O)[C@@H](NC(=O)[C@H](N)CCCN=C(N)N)C(C)C)[C@@H](C)CC)C(=O)O	5	100	0	–	–
CC[C@H](C)[C@H](NC(=O)[C@H](Cc1ccc(O)cc1)NC(=O)[C@@H](NC(=O)[C@H](CCCN=C(N)N)NC(=O)[C@@H](N)CC(N)=O)C(C)C)C(=O)N[C@@H](Cc1c[nH]cn1)C(=O)N1CCC[C@H]1C(=O)N[C@@H](Cc1ccccc1)C(=O)O (H-NRVYIHPF-OH)	–	–	–	4	–
CC[C@H](C)[C@H](NC(=O)[C@@H]1CCCN1C(=O)[C@H](Cc1c[nH]cn1)NC(=O)[C@@H](NC(=O)[C@H](Cc1ccc(O)cc1)NC(=O)[C@@H](NC(=O)[C@@H](C)NC)C(C)C)[C@@H](C)CC)C(=O)O	10	25	0	–	–
CC[C@H](C)[C@H](NC(=O)[C@H](Cc1ccc(O)cc1)NC(=O)[C@@H](NC(=O)[C@H](N)CCCCN=C(N)N)C(C)C)C(=O)N[C@@H](Cc1c[nH]cn1)C(=O)N1CCC[C@H]1C(=O)N[C@@H](Cc1ccccc1)C(=O)O	–	–	–	11	–
CC[C@H](C)[C@H](NC(=O)[C@H](Cc1ccc(O)cc1)NC(=O)[C@@H](NC(=O)[C@H](C)N)C(C)C)C(=O)N[C@@H](Cc1c[nH]cn1)C(=O)N1CCC[C@H]1C(=O)N[C@@H](Cc1ccccc1)C(=O)O	–	–	–	3	–
CC[C@H](C)[C@H](NC(=O)[C@H](Cc1ccc(O)cc1)NC(=O)[C@@H](NC(=O)[C@H](CCCN=C(N)N)NC(=O)[C@@H](N)CC(=O)O)C(C)C)C(=O)N[C@@H](Cc1cn(C)cn1)C(=O)N1CCC[C@H]1C(=O)N[C@@H](Cc1ccccc1)C(=O)O	–	–	–	5	–
CC[C@H](C)[C@H](NC(=O)[C@H](Cc1ccc(O)cc1)NC(=O)[C@@H](NC(=O)[C@H](CCCN=C(N)N)NC(=O)[C@@H](N)CC(=O)O)C(C)C)C(=O)N[C@@H](C)C(=O)N1CCC[C@H]1C(=O)N[C@@H](Cc1ccccc1)C(=O)O (H-DRVYIAPF-OH)	–	–	–	0.8	–
CC[C@H](C)[C@H](NC(=O)[C@H](Cc1ccc(O)cc1)NC(=O)[C@@H](NC(=O)[C@H](CCCN=C(N)N)NC(=O)[C@@H](N)CC(=O)O)C(C)C)C(=O)N[C@@H](Cc1ncc[nH]1)C(=O)N1CCC[C@H]1C(=O)N[C@@H](Cc1ccccc1)C(=O)O (H-DRVYI[Ala(imidazol-2-yl)]PF-OH)	–	–	–	0.4	–
CC[C@H](C)[C@H](NC(=O)[C@H](Cc1ccc(O)cc1)NC(=O)[C@@H](NC(=O)[C@@H](N)CCCN=C(N)N)C(C)C)C(=O)N[C@@H](Cc1c[nH]cn1)C(=O)N1CCC[C@H]1C(=O)N[C@@H](Cc1ccccc1)C(=O)O (stereo in doubt; 5)	–	–	47.4	15	–
CC[C@H](C)[C@H](NC(=O)[C@H](Cc1ccc(O)cc1)NC(=O)[C@@H](NC(=O)[C@H](CCCN=C(N)N)NC(=O)[C@@H](N)CC(=O)O)C(C)C)C(=O)N[C@@H](CCCCN)C(=O)N1CCC[C@H]1C(=O)N[C@@H](Cc1ccccc1)C(=O)O (H-DRVYIKPF-OH)	–	–	–	–	Activity (Rattus norvegicus [1]): 0.1%
CC[C@H](C)[C@H](NC(=O)[C@@H]1CCCN1C(=O)[C@H](Cc1c[nH]cn1)NC(=O)[C@@H](NC(=O)[C@H](Cc1ccc(O)cc1)NC(=O)[C@@H](NC(=O)[C@H](CCCNC(N)=O)NC(=O)CNC)C(C)C)[C@@H](C)CC)C(=O)O	25	–	0	–	–
CC[C@H](C)[C@H](NC(=O)[C@@H]1CCCN1C(=O)[C@H](Cc1ccsc1)NC(=O)[C@@H](NC(=O)[C@H](Cc1ccc(O)cc1)NC(=O)[C@@H](NC(=O)[C@H](CCCN=C(N)N)NC(=O)CNC)C(C)C)[C@@H](C)CC)C(=O)O (H-[Sar]RVYI[3Thi]PI-OH)	12.5	100	0	–	–
CC[C@H](C)[C@H](NC(=O)[C@H](Cc1ccc(O)cc1)NC(=O)[C@@H](NC(=O)[C@@H](N)CCCN)C(C)C)C(=O)N[C@@H](Cc1c[nH]cn1)C(=O)N1CCC[C@H]1C(=O)N[C@@H](Cc1ccccc1)C(=O)O	–	–	–	3	–
CC[C@H](C)[C@H](NC(=O)[C@@H]1CCCN1C(=O)[C@H](Cc1c[nH]cn1)NC(=O)[C@@H](NC(=O)[C@H](Cc1ccc(O)cc1)NC(=O)[C@@H](NC(=O)[C@H](CCCN=C(N)N)NC(=O)CNC)C(C)C)[C@@H](C)CC)C(=O)O	10.2	10	0	–	–
CC[C@H](N)C(=O)N[C@H](C(=O)N[C@@H](Cc1ccc(O)cc1)C(=O)N[C@H](C(=O)N[C@@H](Cc1c[nH]cn1)C(=O)N1CCC[C@H]1C(=O)N[C@@H](Cc1ccccc1)C(=O)O)[C@@H](C)CC)C(C)C	–	–	–	0.92	–
CC[C@H](C)[C@H](NC(=O)[C@@H]1CCCN1C(=O)[C@H](Cc1c[nH]cn1)NC(=O)[C@@H](NC(=O)[C@H](Cc1ccc(O)cc1)NC(=O)[C@@H](NC(=O)[C@@H](N)CCCN=C(N)N)C(C)C)[C@@H](C)CC)C(=O)O	5	200	0	–	–
